High-throughput results as filed in PubChem.
Compounds with a hit are over-represented: about 2% of the library has one in this group of screens.
Rev-erbA mod: modulators of Rev-erb alpha DNA binding, primary screen, biochemical, FITC-DNA, fluorescence polarization, uHTS. Rev-erbα–FITC-DNA binding, 90 min. activity, % at 10 µM. AID 1259318, 2017. Nuclear receptor subfamily 1 group D member 1 (Homo sapiens), P20393. 370,000 compounds, 0.79% hits;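 active = activity above about 14%, limit read from the data; passing the limit was not always enough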;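 note: 0% = DMSO wells with 35 nM protein and 100% = DMSO wells with 750 nM protein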
Target sequence (P20393 whole entry, looked up): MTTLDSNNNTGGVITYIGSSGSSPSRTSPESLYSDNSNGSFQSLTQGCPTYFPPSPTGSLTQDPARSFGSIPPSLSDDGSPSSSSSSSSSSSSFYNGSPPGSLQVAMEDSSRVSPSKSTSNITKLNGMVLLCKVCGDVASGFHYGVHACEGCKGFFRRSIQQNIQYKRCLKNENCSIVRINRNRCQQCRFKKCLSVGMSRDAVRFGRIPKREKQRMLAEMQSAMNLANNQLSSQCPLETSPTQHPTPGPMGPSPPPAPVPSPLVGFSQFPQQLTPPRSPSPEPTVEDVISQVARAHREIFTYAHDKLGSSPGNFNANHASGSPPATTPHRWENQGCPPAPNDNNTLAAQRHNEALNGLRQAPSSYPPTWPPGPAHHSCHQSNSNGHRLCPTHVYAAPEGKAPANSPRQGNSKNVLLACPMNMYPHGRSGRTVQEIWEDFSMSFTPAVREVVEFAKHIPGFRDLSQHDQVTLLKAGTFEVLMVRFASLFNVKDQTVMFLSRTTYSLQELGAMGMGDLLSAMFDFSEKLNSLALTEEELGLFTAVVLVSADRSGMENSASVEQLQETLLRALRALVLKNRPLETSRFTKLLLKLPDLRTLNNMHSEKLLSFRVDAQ
NR2E3 ag-1: NR2E3 agonists in two-hybrid cells, primary screen, cell-based, luminescence, CHO-S, Gal4-NCOR/VP16-NR2E3; 360,000 compounds, 0.35% hits; AID 602229, 2012; Photoreceptor-specific nuclear receptor (Homo sapiens), Q9Y5X4; luciferase; inhibition of corepressor binding, % at 3.98 µM;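 active = inhibition above the mean of all tested compounds plus 3 SD, cut at about 70% in these data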;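 note: 0% = DMSO with NR2E3 transfected cells and 100% = cells lacking NR2E3 construct; higher means lower luciferase signal from less NR2E3 corepressor binding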
Neddylation inh: inhibitors of cullin neddylation, primary screen, biochemical, TR-FRET, uHTS, NAE and Ubc12; NEDD8-conjugating enzyme Ubc12 (Homo sapiens) + NEDD8-activating enzyme E1 regulatory …; calls only at 25 µM; 360,000 compounds, 0.58% hits; in the data active = inhibition above about 36%
NR2E3 ag-2: inhibitors of NR2E3-RetCOR corepressor binding, primary screen, NR2E3 agonist project, biochemical, TR-FRET, GST-NR2E3, biotin-RetCOR. Photoreceptor-specific nuclear receptor (Homo sapiens), Q9Y5X4. 1536-well. inhibition of corepressor binding, % at 4.78 µM. 320,000 compounds, 0.12% hits. AID 2300, 2010;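 active = percent inhibition above the cutoff of mean plus 3 SD of all tested compounds, set per screening campaign, cut at about 20% in these data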;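 note: 0% = DMSO wells and 100% = biotin wells as full block of FRET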
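Material – GST-tagged NR2E3 plus biotinylated RetCOR corepressor · Quantity – NR2E3 fusion 1.35 nM · Times – 5 h incubation at 4 °C · Medium – pH 7.5 Tris-based buffer · Technique – TR-FRET, Eu(K)-anti-GST donor, streptavidin-D2 acceptor, ex 340, em 617/671 nm · Benchmarks – high control biotin, low control 0.6% DMSO · Format – 1536-well plates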
PG9 Ab binder: binders of HIV-1 gp120 antibody PG9, primary screen, biochemical, TR-FRET. HIV-1 gp120 / PG9 antibody interaction. TR-FRET gp120-PG9 antibody binding. inhibition, % at 6.7 µM. 360,000 compounds, 0.43% hits; in the data active = inhibition above about 8.5%
Neddyl inh conf: blockade of NEDD8 conjugation to cullin – biochemical, TR-FRET, single concentration, confirmation; TR-FRET cullin neddylation biochemical assay; AID 652217, 2013; shares compounds with Neddylation inh; calls only at 25 µM; 1,800 compounds, 13% hits; in the data active = inhibition above about 40%;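 note: neddylation substrate is the cullin 1 ring ligase complex with SKP2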
Starred values were filed as active, the others as inactive; i = inactive; x = no result given; + = active, no number.

SMILES | Rev-erbA mod | NR2E3 ag-1 | Neddylation inh | NR2E3 ag-2 | PG9 Ab binder | Neddyl inh conf
O=C(Nc1ccc2c(c1)C(=O)NC2=O)c1cccc(C(F)(F)F)c1 | 2 | -13 | + | 1 | 2 | i
Cc1ccc(NC(=O)OCc2cccs2)cc1 | x | x | x | 0 | x | x
CC(=O)Nc1ccc(NC(=O)CSc2ccc(-c3ccc4c(c3)OCO4)nn2)cc1 | 6 | 12 | i | 4 | -3 | x
FC(F)(F)c1cccc(-c2ccn3ncnc3n2)c1 | -2 | -2 | + | 7 | 1 | i
CN(C)CCSc1nc(N)c2c3c(sc2n1)CN(C)CC3 | -6 | -21 | + | -2 | 1 | i
COC(=O)c1ccccc1S(=O)(=O)NC(=O)[C@H]1O[C@@H](n2ccc(=O)[nH]c2=O)[C@H](O)[C@@H]1O | 0 | x | x | x | 2 | x
Cc1ccc(C2NC(=O)c3c(sc4c3CCN(C)C4)N2)o1 (stereo not given) | 0 | 4 | + | 5 | -2 | i
CCN(CC)C(=O)C1=C(C)N(CCC2=CCCCC2)C(=O)C(CC(=O)NCc2ccco2)C1 (stereo not given) | 0 | -37 | i | x | -1 | x
CC(=O)Nc1cccc(C(=O)NC(C)c2ccc(-n3ccnc3)cc2)c1 (stereo not given) | 4 | -17 | i | 2 | 1 | x
O=C1c2cccc3c([N+](=O)[O-])ccc(c23)C(=O)N1c1ccc(Cl)cn1 | 13 | -7 | + | 1 | -1 | x
CCn1c2ccccc2c2cc(CN3CCN(S(=O)(=O)CC)CC3)ccc21 | 9 | x | x | 0 | -2 | x
Cc1ccccc1CC(=O)Nc1ccc2c(C)cc(=O)oc2c1 | -9 | -28 | + | -4 | 0 | i
COc1ccc(NS(=O)(=O)c2cccc(C(=O)N/N=C/c3ccc(O)cc3)c2)cc1 | 1 | 8 | + | -1 | -1 | i
Nc1c(C(=O)NCc2ccc3c(c2)OCO3)nnn1Cc1cccc(F)c1 | -14 | 10 | i | 1 | -2 | x
Cn1c(=O)c2c(nc(N/N=C/c3ccc(OC(=O)c4ccco4)cc3)n2Cc2ccccc2Cl)n(C)c1=O | x | -3 | + | 5 | x | i
CC(=O)Nc1ccc(N/C=C(\C=O)c2nc3ccccc3o2)cc1 | 3 | 21 | x | 1 | 0 | x
COC(=O)C1CN(Cc2cn(CCOC(C)=O)nn2)CCS(=O)(=O)N1Cc1ccc(OC)cc1 (stereo not given) | -5 | x | x | x | x | x
COc1ccc(OC)c(NC=C2C(=O)OC(C)(C)OC2=O)c1 | 1 | -10 | i | -2 | -1 | x
O=S(=O)(Nc1nc2ccccc2nc1Nc1ccc2c(c1)OCCO2)c1cccs1 | -1 | 14 | + | 0 | -1 | x
COc1ccc2c(c1)c(C(=O)CNc1nc(C)cs1)c(C)n2C | -5 | 2 | + | -6 | -9 | i
CC(Sc1nnc(CN2CCCC2)n1Cc1ccccc1)C(=O)Nc1ccc(F)c(F)c1F (stereo not given) | -6 | 12 | i | x | -1 | x
COc1cccc2cc(-c3cn4cccc(C)c4n3)c(=O)oc12 | -7 | -65 | + | 0 | -1 | i
CCN1C(=O)/C(=C2/Sc3ccc(OC)cc3N2C)SC1=Nc1cccc(O)c1 | 8 | -26 | i | 0 | -2 | x
COC(=O)[C@]12C[C@H](CC(=O)NCc3cccc4ccccc34)C(=O)N(CCC3=CCCCC3)C1=C[C@H](C(C)(C)C)O[C@@H]2C | 6 | x | x | x | -2 | x
COc1ccc(-c2ccc(C(=O)NC3CCCCC3)c3occc23)c(C)c1 | -3 | -55 | + | x | 0 | i
SMILES | Rev-erbA mod | NR2E3 ag-1 | Neddylation inh | NR2E3 ag-2 | PG9 Ab binder | Neddyl inh conf
CCOc1cc(C2NC(=O)c3ccccc3O2)ccc1OC(C)C (stereo not given) | 1 | 1 | + | -1 | 1 | i
CCOc1cc(/C=C/c2nc3ccccc3s2)ccc1OCC(=O)N1CCOCC1 | -3 | -7 | + | 2 | -1 | x
COC(CNC(=O)c1ccc2nc(-c3ccccc3)c(-c3ccccc3)nc2c1)OC | -9 | -32 | + | 2 | -3 | +
COc1ccc(OC)c(/C=N\NC(=O)CSc2nnc(CCCc3ccc(OC)c(C)c3)o2)c1 | 10 | -10 | + | 2 | -3 | x
CCCC(C(=O)NC1CCCC1)N(Cc1ccc(F)cc1)C(=O)c1snc(C(N)=O)c1N (stereo not given) | -8 | -9 | i | 4 | -1 | x
O=C(CCCC(=O)OCC(=O)c1cccs1)Nc1ccc(F)cc1 | 1 | -16 | i | 4 | 1 | x
COc1cc2c(cc1OC)C(C1C(=O)CC(C)(C)CC1=O)N(C(=O)CCl)CC2 (stereo not given) | 2 | 1 | + | 3 | -4 | i
Nc1cc2c(cc1Br)-c1c(C(=O)O)cccc1C2O (stereo not given) | 4 | -28 | + | x | -4 | i
COc1ccc(/C=N/NC(=O)c2sccc2C)c2ccccc12 | 2 | -64 | + | 1 | 1 | i
O=C(CCCn1c(=S)[nH]c2cc3c(cc2c1=O)OCO3)NCCc1ccc(Cl)cc1 | 18 | 15 | i | x | 4 | x
Cc1nc2ccccc2c(=O)n1Nc1cccc(Cl)c1 | 0 | 3 | i | 1 | 0 | x
Cc1ccc(-c2cc(-c3ccc(F)cc3)c(C#N)c(N)n2)o1 | -1 | -2 | + | 1 | 0 | x
Cc1[nH]nc2c(=S)[nH]c(=O)[nH]c12 | -3 | -1 | i | x | -1 | x
O=C(O)CCC(=O)Nc1ccc(N=Nc2ccccc2)cc1 | x | -8 | i | x | x | x
CSCCC(NC(=O)OCc1ccccc1)C(=O)NC(Cc1c[nH]c2ccccc12)C(=O)O (stereo not given) | 2 | x | x | x | 1 | x
CCN(CC)CCN1CCN(c2cnc(C)cn2)CC1 | -5 | -29 | i | x | 2 | x
S=c1[nH]nc(-c2ccco2)n1/N=C/C=C/c1ccco1 | -6 | -10 | i | 0 | -2 | x
CCN1CCN(C(=O)c2ccc3nc(-c4ccccc4)c(-c4ccccc4)nc3c2)CC1 | 1 | 2 | + | 1 | -1 | +
CCOc1ccc(-c2cc(C(=O)N/N=C(\C)c3cccnc3)c3ccccc3n2)c(OCC)c1 | 0 | -20 | + | x | 0 | i
CCn1cc(CNC(=O)CSc2nc(-c3ccc(OC)c(OC)c3)cc(C(F)(F)F)n2)c(C)n1 | -2 | 13 | x | 0 | 0 | x
Cc1cc(=O)oc2cc(NC(=O)CN3C(=O)NC(C)(c4ccccc4)C3=O)ccc12 (stereo not given) | -3 | -3 | + | 6 | -1 | +
